Laboratory results as given in ChEMBL document CHEMBL5149972, “Novel Antimalarial Tetrazoles and Amides Active against the Hemoglobin Degradation Pathway in Plasmodium falciparum” (J Med Chem, 2021).
Converted amounts (≈) assume the structure as drawn.

How the values were obtained:
Plasmodium falciparum [1] = assay: Antiplasmodial activity against asexual blood stage Plasmodium falciparum 3D7 infected in human RBC assessed as parasite growth inhibition incubated for 72 hrs by SYBR Green dye based fluorescence assay; format: functional, organism-based; conditions: Plasmodium falciparum, 3D7, Erythrocyte, 72 h
Procedure, shortened: (§1)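 Blood-stage cultures at 2% hematocrit, human O+ RBCs, RPMI 1640 + 25 mM HEPES, 0.5% Albumax-I, 23 mM bicarbonate, 92 μM hypoxanthine. Start at 0.5% parasitemia; 72 h at 37°C, 5% CO₂; freeze-thaw, then SYBR Green in saponin/Triton lysis buffer, 4 h RT dark; fluorescence ex 485/em 535 nm. 10-point curves, technical duplicates or triplicates, final 0.5% DMSO; four-parameter fit gives EC₅₀; mean ± std dev of biological replicates.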

Plasmodium falciparum [2] = assay: Antiplasmodial activity against drug resistant Plasmodium falciparum Dd2 infected in human RBC assessed as parasite growth inhibition incubated for 72 hrs by SYBR Green dye based fluorescence assay; format: functional, organism-based; conditions: Plasmodium falciparum, Dd2, Erythrocyte, 72 h; procedure, shortened: as §1
[3] = Kinetic solubility of compound in PBS at pH 6.5 by HPLC analysis; format: physicochemical; conditions: read-out: Kinetic_solubility
Plasmodium falciparum [4] = assay: Antiplasmodial activity against Plasmodium falciparum mature stage V gametocyte assessed as inhibition of male gametocyte formation by luciferase reporter assay; format: functional, organism-based
Plasmodium falciparum [5] = assay: Antiplasmodial activity against Plasmodium falciparum mature stage V gametocyte assessed as inhibition of female gametocyte formation by luciferase reporter assay; format: functional, organism-based
Plasmodium falciparum [6] = assay: Antiplasmodial activity against Plasmodium falciparum NF54 infected in human RBC assessed as parasite growth inhibition incubated for 72 hrs by SYBR Green dye based fluorescence assay; format: functional, organism-based; conditions: NF54, Erythrocyte
Plasmodium falciparum [7] = assay: Antiplasmodial activity against chloroquine and pyrimethamine resistant Plasmodium falciparum K1 infected in human RBC assessed as parasite growth inhibition incubated for 72 hrs by SYBR Green dye based fluorescence assay; format: functional, organism-based; conditions: K1, Erythrocyte
Plasmodium falciparum [8] = assay: Antiplasmodial activity against chloroquine and pyrimethamine resistant Plasmodium falciparum 7G8 infected in human RBC assessed as parasite growth inhibition incubated for 72 hrs by SYBR Green dye based fluorescence assay; format: functional, organism-based; conditions: 7G8, Erythrocyte
Plasmodium falciparum [9] = assay: Antiplasmodial activity against chloroquine, atovaquone and pyrimethamine resistant Plasmodium falciparum TM90C2B infected in human RBC assessed as parasite growth inhibition incubated for 72 hrs by SYBR Green dye based fluorescence assay; format: functional, organism-based; conditions: Erythrocyte
Plasmodium falciparum [10] = assay: Antiplasmodial activity against piperaquine and pyrimethamine resistant Plasmodium falciparum RF12 infected in human RBC assessed as parasite growth inhibition incubated for 72 hrs by SYBR Green dye based fluorescence assay; format: functional, organism-based; conditions: RF12, Erythrocyte
Plasmodium falciparum [11] = assay: Antiplasmodial activity against chloroquine and pyrimethamine resistant Plasmodium falciparum Dd2 infected in human RBC assessed as parasite growth inhibition incubated for 72 hrs by SYBR Green dye based fluorescence assay; format: functional, organism-based; conditions: Dd2, Erythrocyte
Procedure, shortened: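 O+ human RBCs at 2% hematocrit and 0.5% starting parasitemia, in RPMI 1640 with 25 mM HEPES, 0.5% Albumax-I, bicarbonate and hypoxanthine. Serial dilutions in triplicate, 0.5% DMSO final, 72 h at 37°C, 5% CO2. Frozen at −80°C, lysed with SYBR Green in saponin/Triton buffer for 4 h in the dark. Ex 485/em 535 nm. EC50 from four-parameter fit; biphasic fit where curves were biphasic.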

Plasmodium falciparum [12] = assay: Antiplasmodial activity against chloroquine resistant Plasmodium falciparum Dd2-GC03 mutant replaced with 3D7 pfcrt sequence at endogenous pfcrt Dd2 locus infected in human RBC assessed as parasite growth inhibition incubated for 72 hrs by SYBR Green dye based fluorescence assay; format: functional, organism-based; conditions: Erythrocyte
Procedure, shortened: (§2)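 Gene-edited Dd2 lines with the endogenous pfcrt locus replaced by zinc-finger nuclease editing. Concentration-response curves run with technical duplicates at each concentration; values are the average of two biological replicates, with std dev given where more replicates were collected.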

Plasmodium falciparum [13] = assay: Antiplasmodial activity against chloroquine and piperaquine resistant Plasmodium falciparum Dd2-M343L mutant replaced with endogenous pfcrt locus with the recombinant Dd2 sequence and the PPQ resistance-conferring M343L at endogenous pfcrt Dd2 locus infected in human RBC assessed as parasite growth inhibition incubated for 72 hrs by SYBR Green dye based fluorescence assay; format: functional, organism-based; conditions: Erythrocyte; procedure, shortened: as §2
Plasmodium falciparum [14] = assay: Antiplasmodial activity against lab-derived MMV390048 resistant Plasmodium falciparum Dd2-Pfpi4K mutant infected in human RBC assessed as parasite growth inhibition incubated for 72 hrs by SYBR Green dye based fluorescence assay; format: functional, organism-based; conditions: Erythrocyte
Plasmodium falciparum [15] = assay: Antiplasmodial activity against lab-derived KAF156 resistant Plasmodium falciparum Dd2-Pfcarl mutant infected in human RBC assessed as parasite growth inhibition incubated for 72 hrs by SYBR Green dye based fluorescence assay; format: functional, organism-based; conditions: Erythrocyte
Hemozoin = assay: Inhibition of Beta-hematin assessed as bis-pyridyl-Fe(III)PPIX complex formation incubated for 5 hrs by NP40 detergent-mediated colorimetric assay
[16] = Inhibition of hemozoin formation in sorbitol-synchronized early ring stage plasmodium falciparum NF54 trophozoites assessed as fold increase in free heme-Fe level at 3 times EC50 incubated for 32 hrs by flow cytometry analysis; format: functional
Procedure, shortened: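 Trophozoites were saponin-released (0.05%), PBS-washed, counted by flow cytometry, then hypotonically lysed and sonicated. Heme was fractionated with HEPES, SDS, pyridine and NaOH and read as Fe(III)heme–pyridine absorbance against a heme standard curve (fg/cell). Three biological replicates; Student's t-test.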

Plasmodium falciparum [17] = assay: (§3) Antiplasmodial activity against Rac-N-(Pyridin-3-yl(1-(o-tolyl)-1H-tetrazol-5-yl)methyl)-N-(3-(trifluoromethyl)benzyl)Cyclopropanamine resistant Plasmodium falciparum 3D7 clone A10 ring-stage parasite assessed as parasite growth inhibition incubated for 72 hrs by SYBR Green and MitoTracker Deep Red FM dye based flow cytometry; format: functional, organism-based
Procedure, shortened: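 Resistant clonal lines were tested as ring stages at 0.2% parasitemia and 1% hematocrit in RPMI-1640 with 0.5% Albumax. A 10-point 2-fold dilution series was run in duplicate with DMSO controls, final DMSO <0.5%, for 72 h. Survival was read by flow cytometry with SYBR Green as nuclear stain and MitoTracker Deep Red as vital dye. EC50 and EC90 were derived.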

Plasmodium falciparum [18] = assay: as §3, with “F1-B6” for “A10”; format: functional, organism-based
Procedure, shortened: (§4)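 Clonal 3D7-A10 lines recovered after single-step selection; ring stages at 0.2% parasitemia, 1% hematocrit in RPMI-1640 with 0.5% Albumax. 72 h exposure to a 10-point 2-fold dilution series in duplicate with DMSO controls, final DMSO <0.5%. Survival read by flow cytometry, SYBR Green as nuclear stain and MitoTracker Deep Red FM as vital dye. EC₅₀ and EC₉₀ reported with fold shift relative to parental 3D7-A10.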

Plasmodium falciparum [19] = assay: as §3, with “F1-C1” for “A10”; format: functional, organism-based; procedure, shortened: as §4
Plasmodium falciparum [20] = assay: as §3, with “F1-E4” for “A10”; format: functional, organism-based; procedure, shortened: as §4
Plasmodium falciparum [21] = assay: as §3, with “F2-A11” for “A10”; format: functional, organism-based; procedure, shortened: as §4

Cc1ccccc1-n1nnnc1C(c1cccnc1)N(Cc1cccc(C(F)(F)F)c1)C1CC1 (racemic)
EC50 (Plasmodium falciparum [1]): 380 nM | EC50 (Plasmodium falciparum [2]): 540 nM | solubility kinetic [3]: 1.5 µg/mL (≈ 3.23 µM) | EC50 (Plasmodium falciparum [4]): > 25000 nM | EC50 (Plasmodium falciparum [5]): > 25000 nM | EC50 (Plasmodium falciparum [6]): 480 nM | EC50 (Plasmodium falciparum [7]): 360 nM | EC50 (Plasmodium falciparum [8]): 180 nM | EC50 (Plasmodium falciparum [9]): 460 nM | EC50 (Plasmodium falciparum [10]): 610 nM | EC50 (Plasmodium falciparum [11]): 540 nM | EC50 (Plasmodium falciparum [12]): 890 nM | EC50 (Plasmodium falciparum [13]): 38000 nM | EC50 (Plasmodium falciparum [14]): 750 nM | EC50 (Plasmodium falciparum [15]): 650 nM | IC50 (Hemozoin): 76000 nM | fold change (FC) [16]: 6 | EC50 (Plasmodium falciparum [17]; 3D7 clone A10, 72 h): 300 nM | EC90 (Plasmodium falciparum [17]; 3D7 clone A10, time 72 hrs): 590 nM | EC50 (Plasmodium falciparum [18]; 3D7 clone F1-B6, 72 h): 550 nM | EC90 (Plasmodium falciparum [18]; 3D7 clone F1-B6, time 72 hrs): 1100 nM | EC50 (Plasmodium falciparum [19]; 3D7 clone F1-C1, 72 h): 540 nM | EC90 (Plasmodium falciparum [19]; 3D7 clone F1-C1, time 72 hrs): 1000 nM | EC50 (Plasmodium falciparum [20]; 3D7 clone F1-E4, 72 h): 740 nM | EC90 (Plasmodium falciparum [20]; 3D7 clone F1-E4, time 72 hrs): 1500 nM | EC50 (Plasmodium falciparum [21]; 3D7 clone F2-A11, 72 h): 670 nM | EC90 (Plasmodium falciparum [21]; 3D7 clone F2-A11, time 72 hrs): 1300 nM
